From ChEMBL document CHEMBL1821682, “Synthesis of new 2'-deoxy-2'-fluoro-4'-azido nucleoside analogues as potent anti-HIV agents” (Eur J Med Chem, 2011) come the findings set out here.

Test [1] concerns Human immunodeficiency virus 1. The test can be described thus: Antiviral activity against NRTI-resistant Human immunodeficiency virus 1 7295-1 harboring reverse transcriptase D67N, K70R, T215F, K219Q, M184V and T69N mutant infected in human TZM-bl cells assessed as reduction in relative luminescence units after 48 hrs by luciferase reporter gene assay. The test is classed as functional, organism-based. The following applies: Human immunodeficiency virus 1, 7295-1, TZM-bl. In short, it runs like this:
(§1)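 Panel of eleven NRTI-resistant strains from the NIH Reagent Program plus wild-type NL4-3; highest concentration tested 40,000 nM. EC50 = concentration inhibiting HIV by 50%, averaged from at least two separate experiments.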

Test [2] concerns Human immunodeficiency virus 1. The test can be described thus: Antiviral activity against NRTI-resistant Human immunodeficiency virus 1 1617-1 harboring reverse transcriptase K70G, M184V, T69K, V75I, F77L, F116Y and Q151M mutant infected in human TZM-bl cells assessed as reduction in relative luminescence units after 48 hrs by luciferase reporter gene assay. The class given is functional, organism-based. The following applies: Human immunodeficiency virus 1, 1617-1, TZM-bl. An outline of the steps: as §1
In general terms: Reporter assays use an easily measured gene product as a stand-in for the process of interest.

Test [3] has as its system HepG2. The test can be described thus: Cytotoxicity activity against human HepG2 by CellTiter-Glo luminescent cell viability assay. The test is classed as cell-based. In short, it runs like this: (§2)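 CellTiter-Glo luminescent viability assay quantifying ATP in metabolically active cells; PBMC were PHA-activated. Highest concentration tested 140 μM. IC50 = concentration inhibiting cell growth by 50%, averaged from at least three separate experiments.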
Background: Cellular ATP, detected with luciferase, serves as a proxy for viable cell number.

For test [4], the system named is Human immunodeficiency virus 1. Description: Antiviral activity against NRTI-resistant Human immunodeficiency virus 1 4755-5 harboring reverse transcriptase M41L, D67N, L210W, T215Y, M184V, T69D, E44D and V118I mutant infected in human TZM-bl cells assessed as reduction in relative luminescence units after 48 hrs by luciferase reporter gene assay. The class given is functional, organism-based. The following applies: Human immunodeficiency virus 1, 4755-5, TZM-bl. In short, it runs like this:
as §1

The subject of test [5] is Human immunodeficiency virus 1. The test can be described thus: Antiviral activity against Human immunodeficiency virus 1 NL4-3 harboring reverse transcriptase K101E mutant infected in human TZM-bl cells assessed as reduction in relative luminescence units after 48 hrs by luciferase reporter gene assay. The test is classed as functional, organism-based. The following applies: Human immunodeficiency virus 1, NL4-3, TZM-bl.

For test [6], the system named is Human immunodeficiency virus 1. The test can be described thus: Antiviral activity against NNRTI-resistant Human immunodeficiency virus 1 RTMDR infected in human TZM-bl cells assessed as reduction in relative luminescence units after 48 hrs by luciferase reporter gene assay. The test is classed as functional, organism-based.
Test [7] deals with Human immunodeficiency virus 1. Description: Antiviral activity against NRTI-resistant Human immunodeficiency virus 1 7324-1 harboring reverse transcriptase M41L, D67N, K70R, T215F, K219E and T69N mutant infected in human TZM-bl cells assessed as reduction in relative luminescence units after 48 hrs by luciferase reporter gene assay. The test is classed as functional, organism-based. The following applies: Human immunodeficiency virus 1, 7324-1, TZM-bl. In short, it runs like this:
as §1

Test [8] relates to Human immunodeficiency virus 1. Description: Antiviral activity against NRTI-resistant Human immunodeficiency virus 1 56252-1 harboring reverse transcriptase K70R, V75I, F77L, F116Y, Q151M and K65R mutant infected in human TZM-bl cells assessed as reduction in relative luminescence units after 48 hrs by luciferase reporter gene assay. The class given is functional, organism-based. The following applies: Human immunodeficiency virus 1, 56252-1, TZM-bl. An outline of the steps:
as §1

Test [9] concerns MT4. Description: Cytotoxicity activity against human MT4 by CellTiter-Glo luminescent cell viability assay. The class given is cell-based. An outline of the steps:
as §2

Test [10] concerns Human immunodeficiency virus 1. Description: Antiviral activity against NRTI-resistant Human immunodeficiency virus 1 7303-3 harboring reverse transcriptase M41L, D67N, L210W, T215Y, T69D, E44D and V118I mutant infected in human TZM-bl cells assessed as reduction in relative luminescence units after 48 hrs by luciferase reporter gene assay. The following applies: Human immunodeficiency virus 1, 7303-3, TZM-bl. The test is classed as functional, organism-based. An outline of the steps: as §1

Test [11] concerns Human immunodeficiency virus 1. The test can be described thus: Antiviral activity against NRTI-resistant Human immunodeficiency virus 1 29129-2 harboring reverse transcriptase M41L, D67N, L210W, T215Y and M184V mutant infected in human TZM-bl cells assessed as reduction in relative luminescence units after 48 hrs by luciferase reporter gene assay. The test is classed as functional, organism-based. Conditions: Human immunodeficiency virus 1, 29129-2, TZM-bl. An outline of the steps: as §1

Test [12] concerns Human immunodeficiency virus 1. Description: Antiviral activity against NRTI-resistant Human immunodeficiency virus 1 6463-13 harboring reverse transcriptase M41L, D67N, L210W, T215Y, M184V and V118I mutant infected in human TZM-bl cells assessed as reduction in relative luminescence units after 48 hrs by luciferase reporter gene assay. The test is classed as functional, organism-based. The following applies: Human immunodeficiency virus 1, 6463-13, TZM-bl. In short, it runs like this:
as §1

Test [13] in a line: Cytotoxicity activity against human TZM-bl by CellTiter-Glo luminescent cell viability assay. The test is classed as cell-based. An outline of the steps: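 Viable TZM-bl cells (HeLa-derived) quantified by luminescent ATP read-out after exposure to compound, tested up to a top concentration of 140 μM. IC50 taken as the concentration that inhibits cell growth by 50%, averaged from at least three separate experiments.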

The nature of test [14]: Cytotoxicity activity against human ACH2 by CellTiter-Glo luminescent cell viability assay. Conditions: ACH-2. In short, it runs like this:
as §2

Test [15] has as its system Human immunodeficiency virus 1. Description: Antiviral activity against NRTI-resistant Human immunodeficiency virus 1 10076-4 harboring reverse transcriptase M41L, T215Y and M184V mutant infected in human TZM-bl cells assessed as reduction in relative luminescence units after 48 hrs by luciferase reporter gene assay. The class given is functional, organism-based. The following applies: Human immunodeficiency virus 1, 10076-4, TZM-bl. An outline of the steps:
as §1

Test [16] has as its system Human immunodeficiency virus 1. The test can be described thus: Antiviral activity against Human immunodeficiency virus 1 NL4-3 infected in human TZM-bl cells assessed as reduction in relative luminescence units after 48 hrs by luciferase reporter gene assay. Conditions: Human immunodeficiency virus 1, NL4-3, TZM-bl. The test is classed as functional, organism-based.

The test system of test [17] is PBMC. Description: Cytotoxicity activity against human PBMC by CellTiter-Glo luminescent cell viability assay. The class given is cell-based. In short, it runs like this: as §2
Test [18] has as its system Human immunodeficiency virus 1. The test can be described thus: Antiviral activity against vesicular stomatitis virus G-pseudotyped Human immunodeficiency virus 1 NL4-3 infected in human MT2 cells assessed as inhibition of viral replication after 48 hrs by luciferase activity reporter gene assay. The class given is functional, organism-based. An outline of the steps: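 Pseudovirus made by Ca3(PO4)2 co-transfection of 293 cells with env-deficient pNL4-3.luc.R−E− and VSV-G plasmid; supernatant harvested 48 h, 0.45 μm filtered. MT-2 cells (1.2×10⁵/well) pre-incubated with compound 15 min, then infected; solvent-only control. After 48 h cells lysed and luciferase measured; EC50 from dose-dependent inhibition, averaged from at least two experiments.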

Test [19] has as its system HEK-293T. The test can be described thus: Cytotoxicity activity against human 293T by CellTiter-Glo luminescent cell viability assay. The class given is cell-based. In short, it runs like this: as §2
Test [20] concerns Human immunodeficiency virus 1. Description: Antiviral activity against NRTI-resistant Human immunodeficiency virus 1 35764-2 harboring reverse transcriptase V75I, F77L, F116Y and Q151M mutant infected in human TZM-bl cells assessed as reduction in relative luminescence units after 48 hrs by luciferase reporter gene assay. The class given is functional, organism-based. Conditions: Human immunodeficiency virus 1, 35764-2, TZM-bl. In short, it runs like this: as §1

Test [21] relates to Human immunodeficiency virus 1. The test can be described thus: Antiviral activity against […] infected in human TZM-bl cells assessed as reduction in relative luminescence units after 48 hrs by luciferase reporter gene assay. The test is classed as functional, organism-based. Conditions: Human immunodeficiency virus 1, NL4-3, TZM-bl. An outline of the steps: as §1

For test [22], the system named is Human immunodeficiency virus 1. The test can be described thus: Antiviral activity against NRTI-resistant Human immunodeficiency virus 1 7324-4 harboring reverse transcriptase M41L, K70R, T215F and K219E mutant infected in human TZM-bl cells assessed as reduction in relative luminescence units after 48 hrs by luciferase reporter gene assay. The test is classed as functional, organism-based. Conditions: Human immunodeficiency virus 1, 7324-4, TZM-bl. An outline of the steps:
as §1

The EC50 is the concentration at which the effect is half-maximal. For orientation: IC50 means the concentration at which inhibition is half-maximal. A higher IC50 goes with weaker potency.

Turning to `[N-]=[N+]=N[C@]1(CO)O[C@@H](n2ccc(N)nc2=O)[C@@H](F)[C@@H]1O`, the 50% effective concentration (EC50) in test [1] was greater than 40000 nM; in [2], 32.2 nM; in test [4], greater than 40000 nM; in test [5] it was 0.15 nM; in [6], 0.11 nM; in test [7] it was 0.595 nM. For the same compound, the EC50 in test [8] is 0.525 nM; in test [10], 0.56 nM; in [11], greater than 40000 nM; in test [12], greater than 40000 nM; in test [15] it was greater than 40000 nM; in test [16], 0.086 nM. The EC50 in test [18] (mt2) came to 0.13 nM; in [20] it was 0.42 nM; in test [21], 0.318 nM; in test [22], 0.735 nM. For the same compound, the IC50 in test [3] is greater than 140000 nM; in test [9] it was 120 nM; in test [13], greater than 140000 nM; in test [14], 110 nM; in test [17] it was 150 nM; in test [19], greater than 140000 nM.
Regarding `[N-]=[N+]=N[C@]1(CO)O[C@@H](n2ccc(N)nc2=O)[C@@H](F)[C@@H]1O` [RO-0622], in test [18] (mt2), the EC50 was 0.3 nM.
Turning to `Cc1cn([C@H]2C[C@H](N=[N+]=[N-])[C@@H](CO)O2)c(=O)[nH]c1=O` [ZIDOVUDINE], in test [18] (Human immunodeficiency virus 1, NL4-3, MT2, 48 h), the EC50 is 47 nM.
